Assay type in all cases: functional
Experiment [1] has as its system Rhizopus. As to the kind of experiment: Antimicrobial activity against Rhizopus sp. after 3 to 4 days by serial plate dilution method. The procedure, abridged:
(§1)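 Fungal MIC by serial plate dilution. Sabouraud agar (peptone, D-glucose, agar; pH 5.7) plates seeded with saline spore suspension, dried 1 h at 37 °C. Wells punched and filled with compound in DMSO; DMSO-only control. Triplicate plates held 3–4 days at 37 °C; inhibition zone diameter measured. Amphotericin B positive control. Tested range […] per mL.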

In experiment [2] the test system is Mycolicibacterium fortuitum. As to the kind of experiment: Antimicrobial activity against Mycobacterium fortuitum ATCC 19542 after 7 days by resazurin assay. Particulars: ATCC 19542, 168 h.
Experiment [3] concerns Candida albicans. As to the kind of experiment: Antimicrobial activity against Candida albicans after 3 to 4 days by serial plate dilution method. The procedure, abridged:
as §1

Experiment [4] has as its system Mycobacterium tuberculosis. Kind of experiment: Antimicrobial activity against Mycobacterium tuberculosis H37Rv ATCC 27294 after 7 days by resazurin assay. As to conditions: H37Rv ATCC 27294, 168 h. The procedure, abridged: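 Resazurin microtitre assay. Cultures were grown in Middlebrook 7H9 with 10% OADC and added to fresh medium in 96-well plates. Test compounds came from 2 mg/mL DMF stocks, with DMF-only controls. Plates were incubated 7 days at 37 °C, then resazurin was added and read after 1 h at 37 °C. MIC was the lowest concentration preventing the blue-to-pink change.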

For experiment [5], the system named is Aspergillus flavus. Kind of experiment: Antimicrobial activity against Aspergillus flavus after 3 to 4 days by serial plate dilution method. The procedure, abridged:
as §1

Experiment [6] deals with Mycolicibacterium smegmatis. Kind of experiment: Antimicrobial activity against Mycobacterium smegmatis (MC2) ATCC 19420 after 7 days by resazurin assay. Particulars: (MC2) ATCC 19420, 168 h.
In experiment [7] the test system is Mycobacterium tuberculosis. As to the kind of experiment: Antimicrobial activity against Mycobacterium tuberculosis H37Rv ATCC 27294 at 1 to 100 ug/ml after 7 days by resazurin assay. The procedure, abridged:
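Preliminary screen at three concentrations (1, 10 and 100) by resazurin microtitre assay. Cultures were grown in Middlebrook 7H9 with 10% OADC, and compounds came from 2 mg/mL DMF stocks with DMF controls. Plates were incubated 7 days at 37 °C, and resazurin colour was read after 1 h. Inhibition was scored as no blue-to-pink change.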

Experiment [8] concerns Staphylococcus aureus. Kind of experiment: Antimicrobial activity against Staphylococcus aureus ATCC 25923 after 16 to 18 hrs by […].
Experiment [9] has as its system Escherichia coli. Kind of experiment: Antimicrobial activity against Escherichia coli ATCC 25922 after 16 to 18 hrs by […].
Experiment [10] concerns Klebsiella pneumoniae. Kind of experiment: Antimicrobial activity against Klebsiella pneumoniae ATCC 13883 after 16 to 18 hrs by serial plate dilution method. The procedure, abridged:
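Bacterial MIC by serial dilution in Mueller-Hinton broth adjusted to pH 5.0 with phosphate buffer. Tubes inoculated with standardized bacterial suspension, incubated 16–18 h at 37 °C. MIC read as lowest concentration with no visible growth. Range […] per mL. DMSO as negative control, ciprofloxacin as positive control.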

Experiment [11] deals with Staphylococcus aureus. Kind of experiment: Ratio of ciprofloxacin MIC to compound MIC for Staphylococcus aureus ATCC 25923.
Experiment [12] has as its system Klebsiella pneumoniae. As to the kind of experiment: Ratio of ciprofloxacin MIC to compound MIC for Klebsiella pneumoniae ATCC 13883.

The values that follow come from ChEMBL document CHEMBL3097988, “Synthesis and characterization of new N-(4-(4-chloro-1H-imidazol-1-yl)-3-methoxyphenyl)amide/sulfonamide derivatives as possible antimicrobial and antitubercular agents” (2014).

Molecules are shown by their SMILES. Converted amounts (≈) assume the structure as drawn. Bounds are passed on as bounds.

As for `COc1ccc(S(=O)(=O)Nc2ccc(-n3cnc(Cl)c3)c(OC)c2)cc1OC`, the MIC in experiment [1] was found to be 128 µg/mL (≈ 302 µM); in experiment [2], 1.25 µg/mL (≈ 2.95 µM); in experiment [3], 128 µg/mL (≈ 302 µM); in [4] it was 1.25 µg/mL (≈ 2.95 µM); in experiment [5] it was 256 µg/mL (≈ 604 µM); in experiment [6] it was 1.25 µg/mL (≈ 2.95 µM). Further, the MIC stood at 256 µg/mL (≈ 604 µM) in [8], 128 µg/mL (≈ 302 µM) in [9] and 256 µg/mL (≈ 604 µM) in [10]. For the same molecule, in experiment [7], the “inhibition (INH)” value is listed as 90%.

As to `COc1cc(NS(=O)(=O)c2ccc([N+](=O)[O-])cc2)ccc1-n1cnc(Cl)c1`, the MIC in [1] worked out at 64 µg/mL (≈ 157 µM); in experiment [2], 1.25 µg/mL (≈ 3.06 µM); in experiment [3], 256 µg/mL (≈ 626 µM); in [4] it was 0.625 µg/mL (≈ 1.53 µM); in experiment [5] it was 128 µg/mL (≈ 313 µM); in experiment [6], 10 µg/mL (≈ 24.5 µM). Further, the MIC is 128 µg/mL (≈ 313 µM) in [8], 128 µg/mL (≈ 313 µM) in experiment [9] and 64 µg/mL (≈ 157 µM) in experiment [10]. Besides, in [7], the “inhibition (INH)” value worked out at 90%.

In the case of `COc1cc(NS(=O)(=O)Cc2cccc(C(F)(F)F)c2)ccc1-n1cnc(Cl)c1`, the MIC in experiment [1] was 128 µg/mL (≈ 287 µM); in experiment [2] it was 10 µg/mL (≈ 22.4 µM); in [3] it was 64 µg/mL (≈ 144 µM); in experiment [4], 1.25 µg/mL (≈ 2.8 µM); in experiment [5] it was 32 µg/mL (≈ 71.8 µM); in experiment [8], 4 µg/mL (≈ 8.97 µM). Further, the MIC in experiment [9] worked out at 64 µg/mL (≈ 144 µM); in [10], 4 µg/mL (≈ 8.97 µM). Moreover, the Ratio was 1 in [11] and 2 in [12]. Moreover, the “inhibition (INH)” value in experiment [7] is given as 90%.

For the molecule `COc1cc(NS(=O)(=O)c2cccs2)ccc1-n1cnc(Cl)c1`, the MIC in experiment [1] worked out at 128 µg/mL (≈ 346 µM); in [2], 1.25 µg/mL (≈ 3.38 µM); in experiment [3], 64 µg/mL (≈ 173 µM); in experiment [4] it was 1.25 µg/mL (≈ 3.38 µM); in experiment [5], 256 µg/mL (≈ 692 µM); in experiment [6], 1.25 µg/mL (≈ 3.38 µM). The MIC stood at 128 µg/mL (≈ 346 µM) in [8], 64 µg/mL (≈ 173 µM) in [9] and 256 µg/mL (≈ 692 µM) in experiment [10]. Moreover, in [7], the “inhibition (INH)” value is reported as 90%.

Turning to `COc1cc(NC(=O)Cc2cccc(C(F)(F)F)c2)ccc1-n1cnc(Cl)c1`, the MIC in experiment [1] is above 256 µg/mL; in [2] it was 10 µg/mL (≈ 24.4 µM); in experiment [3], 128 µg/mL (≈ 312 µM); in experiment [4] it was 2.5 µg/mL (≈ 6.1 µM); in experiment [5], 256 µg/mL (≈ 625 µM); in [6], 10 µg/mL (≈ 24.4 µM). Also, the MIC came out at 128 µg/mL (≈ 312 µM) in experiment [8], 256 µg/mL (≈ 625 µM) in experiment [9] and 64 µg/mL (≈ 156 µM) in [10]. Moreover, the “inhibition (INH)” value in experiment [7] is below 90%.

For `COc1cc(NC(=O)c2ccc(C(F)(F)F)cc2)ccc1-n1cnc(Cl)c1`, the MIC in experiment [1] turned out to be 64 µg/mL (≈ 162 µM); in experiment [2], 1.25 µg/mL (≈ 3.16 µM); in experiment [3] it was 32 µg/mL (≈ 80.9 µM); in experiment [4], 1.25 µg/mL (≈ 3.16 µM); in experiment [5], 128 µg/mL (≈ 323 µM); in [6], 2.5 µg/mL (≈ 6.32 µM). In addition, the MIC in experiment [8] is 128 µg/mL (≈ 323 µM); in experiment [9], 64 µg/mL (≈ 162 µM); in [10], 64 µg/mL (≈ 162 µM). The “inhibition (INH)” value in experiment [7] is 90%.

For `COc1cc(NC(=O)c2cccc([N+](=O)[O-])c2Cl)ccc1-n1cnc(Cl)c1`, the MIC was above 256 µg/mL in experiment [1]; 1.25 µg/mL (≈ 3.07 µM) in experiment [2]; 128 µg/mL (≈ 314 µM) in experiment [3]; 1.25 µg/mL (≈ 3.07 µM) in experiment [4]; 256 µg/mL (≈ 629 µM) in experiment [5]; 1.25 µg/mL (≈ 3.07 µM) in experiment [6]. The MIC was 128 µg/mL (≈ 314 µM) in experiment [8], above 256 µg/mL in [9] and 128 µg/mL (≈ 314 µM) in [10]. Besides, the “inhibition (INH)” value in experiment [7] came out at 90%.

On to `COc1cc(NC(=O)c2cccs2)ccc1-n1cnc(Cl)c1`, for which the MIC worked out at 32 µg/mL (≈ 95.9 µM) in experiment [1]; 2.5 µg/mL (≈ 7.49 µM) in experiment [2]; 256 µg/mL (≈ 767 µM) in experiment [3]; 5 µg/mL (≈ 15 µM) in experiment [4]; 64 µg/mL (≈ 192 µM) in [5]; 1.25 µg/mL (≈ 3.74 µM) in [6]. The MIC came to 128 µg/mL (≈ 383 µM) in experiment [8], 128 µg/mL (≈ 383 µM) in [9] and 64 µg/mL (≈ 192 µM) in [10]. The “inhibition (INH)” value in experiment [7] was determined as 90%.
